Assay outcomes (PubChem)
KCNK9 inh = KCNK9 potassium channel inhibitors, primary screen, HEK293 cells, thallium flux. FluxOR thallium flux fluorescence; hits give low values. B-score at 10 µM. 1.2% of 310,000 active;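 active = ratio B-score over 3 SD below the library mean, with starting fluorescence within 5 SD of its mean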;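 also: negative B-score means less thallium flux so channel inhibition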
KCNQ1 pot = potentiators or activators of KCNQ1 channel, primary screen, cell-based, thallium flux, high-throughput; 0.35% of 310,000 active; CHO-K1 KCNQ1, thallium flux FluxOR fluorescence; hits give high values; B-score at 10 µM; AID 2648, 2010; Potassium voltage-gated channel subfamily KQT member 1 (Homo sapiens), P51787;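 active = fluorescence ratio B-score, a plate-corrected score, at least three library SD, with initial intensity B-score within 5 SD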
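Doses: Single concentration per compound, DMSO matched to controls | Test system: KCNQ1-transfected CHO-K1 cells | Timing: 90 min dye loading and 20 min compound exposure, both at room temperature | Measured by: Kinetic FluxOR thallium fluorescence, 10-s 1-Hz baseline, 110-s post-stimulus read | Medium: Assay buffer with matched DMSO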
hERG rescue = hERG rescue from dofetilide block, primary screen, cell-based, CHO-hERG, FluxOR thallium flux, dofetilide IC70 | AID 1511, 2009 | 0.51% of 310,000 active | Voltage-gated inwardly rectifying potassium channel KCNH2 (Homo sapiens), Q12809 | activation (rescue from dofetilide block), less the hit threshold, % at 10 µM | dofetilide IC70 present;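 active = activation above the mean of controls blocked by dofetilide plus 5 SD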;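 also: thallium influx through hERG after potassium depolarization seen as dye fluorescence rise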
KCNK3 inh = human KCNK3 channel inhibitors, primary screen, CHO cells, FluxOR thallium flux, B-score; FluxOR fluorescence; hits give low values; B-score at 10 µM; 0.84% of 340,000 active; AID 602410, 2012;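 active = B-score under library mean minus 4 SD, starting fluorescence ratio at most library mean plus 5 SD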;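 also: more negative B-score means stronger inhibition of thallium flux through KCNK3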
Target sequence (O14649 whole entry, looked up): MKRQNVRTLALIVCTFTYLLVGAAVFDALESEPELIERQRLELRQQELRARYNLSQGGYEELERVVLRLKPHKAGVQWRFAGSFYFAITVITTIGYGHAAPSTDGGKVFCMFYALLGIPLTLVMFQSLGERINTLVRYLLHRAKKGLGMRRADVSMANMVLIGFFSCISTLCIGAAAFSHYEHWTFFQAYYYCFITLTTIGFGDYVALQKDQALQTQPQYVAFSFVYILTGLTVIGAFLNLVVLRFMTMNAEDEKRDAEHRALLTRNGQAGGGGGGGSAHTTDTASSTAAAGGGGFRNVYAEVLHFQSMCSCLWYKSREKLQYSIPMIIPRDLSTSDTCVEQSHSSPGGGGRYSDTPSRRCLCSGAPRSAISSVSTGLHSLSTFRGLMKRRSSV
KCNQ1 inh = inhibitors of human KCNQ1 channel, primary screen, cell-based, thallium flux, high-throughput; 1.3% of 310,000 active; B-score at 10 µM; Potassium voltage-gated channel subfamily KQT member 1 (Homo sapiens), P51787; CHO-K1 KCNQ1, FluxOR thallium flux fluorescence; hits give high values;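 active = compounds whose thallium flux B-score, printed positive for inhibition, exceeds three library SD while starting fluorescence stays within three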;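 also: channel opened by potassium depolarization with thallium stimulus after 20 min compound exposure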
Kir21 inh = inhibitors of mouse Kir2.1 inward-rectifier potassium channel; Inward rectifier potassium channel 2 (Mus musculus), P35561; HEK293-Kir2.1, FluxOR thallium flux fluorescence; hits give low values; B-score at 10 µM; 0.85% of 310,000 active; AID 1672, 2009;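 active = fluorescence ratio B-score at or below minus 3 SD of library scores, with starting-brightness B-score within 2 SD, cut at about -4.2 in these data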;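 also: channel flux triggered by added potassium and thallium sulfate stimulus; B-score of peak minus minimum fluorescence over baseline after thallium stimulus; more negative B-score means stronger Kir2.1 block with less thallium influx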
Starred values were filed as active, the others as inactive; i = inactive; . = no result given. Hits are enriched below; roughly 3.7% of the tested compounds scored in any of these assays.

SMILES	KCNK9 inh	KCNQ1 pot	hERG rescue	KCNK3 inh	KCNQ1 inh	Kir21 inh
CCCN(Cc1nnc(-c2ccccc2Cl)o1)C(=O)c1ccc(C)c(S(=O)(=O)N2CCOCC2)c1	i	i	-5.9	i	i	-2.93
CCOc1ccc(CN(C)C(=O)CNC(=O)Cc2cccc3ccccc23)cc1	i	i	-4.7	i	i	0.11
COc1cc(/C=C/c2ccc3c(Br)cc(Br)c(O)c3n2)ccc1O	i	i	4.7*	i	i	-1.45
Cc1ccc(C(=O)NCC2CCCO2)cc1[N+](=O)[O-] (centres undefined)	i	i	4.7*	i	i	1.2
COc1ccc(C2CC(c3ccccc3)=NN2c2ccc(S(N)(=O)=O)cc2)cc1 (centres undefined)	i	i	-9.6	i	i	0.18
C[C@@H](C(=O)Nc1cccnc1)n1c(=O)[nH]c2ccccc2c1=O	i	i	-4.5	i	i	-1.03
COc1ccc(C2CC(c3ccccc3)=NN2c2ccc(/C=N/NC(=O)c3ccncc3)cc2)cc1 (centres undefined)	i	i	-3.6	i	6*	-0.57
N/C(=N\OC(=O)c1cccc2ccccc12)c1cccc([N+](=O)[O-])c1	i	i	-4.4	i	i	1.78
C=CCC(O)(CC=C)CNC(=O)C1CCC(=O)N(CCCc2ccccc2)C1 (centres undefined)	i	i	6.7*	i	i	-0.22
CN(CC1CCCO1)S(=O)(=O)c1ccc(C(=O)NCc2ccccc2)cc1 (centres undefined)	i	i	-6.8	i	i	-0.52
CC1COC(c2cccn2Cc2ccccc2Cl)=N1 (centres undefined)	i	i	-5.0	i	i	-2.44
CC(C)Cn1c(N2CCN(CC(=O)Nc3ccc(Cl)cc3)CC2)nc2ccccc21	i	i	-8.5	i	i	-0.55
O=[N+]([O-])c1cc(C=Nc2cccc3c(O)cccc23)ccc1Cl	i	i	-8.3	.	7*	-1.4
C[C@H](NC(=O)c1nc[nH]c1C(=O)NC(c1ccccc1)c1ccccc1)C(=O)OC(C)(C)C	-6.97*	i	-9.0	i	i	-0.92
COc1ccc(CN(C(=O)c2ccco2)c2ccccc2)cc1	i	i	-5.7	i	i	-4.22*
Cc1cccc(C(=O)NC(=S)NNC(=O)COc2ccc(Cl)cc2)c1	i	59*	-12.7	i	i	0.23
CCOC(=O)C1CCN(C(=O)c2cccnc2)CC1	i	i	0.4	i	i	0.55
COC(=O)C1=C(C)NC(C)=C(C(=O)O[C@@H]2CCCN(Cc3ccccc3)C2)[C@@H]1c1cccc([N+](=O)[O-])c1	i	i	-15.4	i	7*	0.63
O=C(c1ccco1)N1CCCC(c2nc3c(nnn3Cc3ccccc3)c(=O)[nH]2)C1 (centres undefined)	i	i	-6.2	i	i	0.05
COc1ccc(CCC(C)NCc2ccc(F)cc2)cc1 (centres undefined)	i	i	-5.9	i	i	-6.1*
Cc1sc(NC(=O)c2ccco2)c(C(=O)c2ccc(Cl)cc2)c1C	i	i	-8.7	i	i	1.31
N=C1/C(=C\c2ccc(-c3cccc(Cl)c3)o2)C(=O)N=C2SC=C(c3ccccc3)N12	i	8*	-4.9	i	i	0.98
COC(=O)c1cc(CSc2ncnc3sccc23)oc1C	i	i	-4.5	i	i	-0.04
CCN(CCCNC(=O)COc1cc(=O)n(C)c2ccccc12)c1cccc(C)c1	i	i	-18.4	i	i	-6.78*
O=[N+]([O-])c1cccc(N(CC2CO2)S(=O)(=O)c2ccccc2)c1 (centres undefined)	i	i	-3.5	i	i	-4.71*
SMILES	KCNK9 inh	KCNQ1 pot	hERG rescue	KCNK3 inh	KCNQ1 inh	Kir21 inh
O=C(COC(=O)c1ccccc1Nc1cccc(C(F)(F)F)c1)NCc1ccco1	i	i	-0.9	-8.88*	i	0.8
O=c1[nH]ncc(NCc2ccc(Cl)cc2)c1Cl	i	i	-6.7	i	i	-1.2
O=C(COc1ccc(F)cc1)N1CCC(Cc2ccccc2)CC1	i	i	-10.3	i	i	-1.37
COc1ccc(C)cc1Nc1n[n+](-c2ccccc2)c(-c2cc(OC)c(OC)cc2Br)s1	i	i	-21.2	i	7*	-5.99*
O=C(CSc1ccccc1)N(c1ccc(Br)cc1)c1nccs1	i	i	-7.8	i	i	-5.22*
CCCCN(CCCC)S(=O)(=O)c1ccc(NC(=O)c2ccc([N+](=O)[O-])cc2Cl)cc1	i	i	-7.4	i	7*	-3.48
O=C(N/N=C\c1c(O)ccc2ccccc12)c1ccc(S(=O)(=O)N2CCCCC2)cc1	i	i	-15.2	i	6*	-2.38
CCOC(=O)c1c(NS(C)(=O)=O)sc2c1CCC(C)C2 (centres undefined)	i	8*	1.1	i	i	-0.25
Cc1cc(N/N=C/c2cccc(F)c2)nc(NCc2ccccc2)n1	i	i	-31.0	i	8*	0.14
Cc1ccc(-n2ncc3c2CC(C)(C)CC3NC(=O)CCc2c(C)noc2C)cc1 (centres undefined)	i	i	-3.5	i	i	-1.81
CCC(C)C1/C=C\CC(NC(=O)OCC2c3ccccc3-c3ccccc32)CC(=O)N1Cc1ccccc1 (centres undefined)	.	.	.	i	.	.
O=C(O/N=C1\CCS(=O)(=O)c2sccc21)C1CC1	i	i	5.0*	i	i	1.3
O=C(Nc1cccc(-c2cccc(Cl)c2)c1)C1CCN(Cc2ccc(CO)o2)CC1	i	i	-31.1	i	i	-6.14*
Nc1c(C(=O)NCc2ccccc2)nnn1Cc1ccccc1	i	i	-8.5	i	i	-1.42
CCC(C)(c1ccc(C=O)s1)c1ccc(C=O)s1	i	i	6.0*	i	i	-1.69
CCCc1cc(=O)[nH]c(SCC(=O)N2CCC(C)CC2)n1	i	i	-7.8	i	i	-1.03
C[C@H](NC(=O)c1nc[nH]c1C(=O)N[C@H](C)c1ccccc1)C(=O)OC(C)(C)C	i	i	-11.2	i	i	0.68
S=C(NCc1cccs1)Nc1ccccc1	i	i	-6.9	i	i	0.46
CCOC(=O)C1(C)NC(c2cccs2)C2C(=O)N(c3ccc(C)cc3)C(=O)C21 (centres undefined)	i	i	-0.7	i	i	1.15
CSc1nc2c(c(=O)[nH]1)C(c1ccc(F)cc1)CC(=O)N2 (centres undefined)	i	i	11.6*	i	i	-0.14
